Test results: PMC12304097 (Scientific Reports, 2025)
Each block holds one molecule with its values, some of them ahead of it.

Legend:
[1] = molecular target: T1, NEP2 (recombinant soluble extracellular domain) (Homo sapiens, UniProt Q495T6); test: Inhibition of NEP2-mediated NP cleavage; assay type: biochemical; settings: inhibitor 50 µM, NEP2 113 nM
T1 sequence (Q495T6 74-779): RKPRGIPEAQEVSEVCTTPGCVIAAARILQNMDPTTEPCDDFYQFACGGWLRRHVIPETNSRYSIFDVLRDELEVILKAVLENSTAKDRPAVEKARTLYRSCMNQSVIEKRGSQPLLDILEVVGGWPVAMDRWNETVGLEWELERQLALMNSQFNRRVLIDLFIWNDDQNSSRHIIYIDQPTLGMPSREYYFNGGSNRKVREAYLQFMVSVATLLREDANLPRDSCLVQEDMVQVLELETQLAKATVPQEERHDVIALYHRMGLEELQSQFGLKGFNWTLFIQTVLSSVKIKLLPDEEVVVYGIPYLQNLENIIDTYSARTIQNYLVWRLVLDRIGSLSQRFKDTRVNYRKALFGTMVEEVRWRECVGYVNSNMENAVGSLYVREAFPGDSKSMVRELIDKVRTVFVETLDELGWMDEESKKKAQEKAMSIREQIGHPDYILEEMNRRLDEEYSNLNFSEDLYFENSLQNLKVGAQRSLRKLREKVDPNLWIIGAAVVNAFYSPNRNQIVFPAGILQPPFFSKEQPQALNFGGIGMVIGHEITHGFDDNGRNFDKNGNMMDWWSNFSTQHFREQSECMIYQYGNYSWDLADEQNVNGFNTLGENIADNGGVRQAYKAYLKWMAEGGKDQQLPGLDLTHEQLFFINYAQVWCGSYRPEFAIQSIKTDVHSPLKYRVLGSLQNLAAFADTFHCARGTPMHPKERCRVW

[2] = test system: NEP; settings: cited from earlier work
[3] = test system: NEP2; settings: cited from earlier work
[4] = molecular target: T2, NEP (recombinant soluble extracellular domain) (Homo sapiens, UniProt P08473); test: Inhibition of NEP-mediated NP cleavage; assay type: biochemical; settings: inhibitor 50 µM, NEP 9.4 nM
T2 sequence (P08473 56-750): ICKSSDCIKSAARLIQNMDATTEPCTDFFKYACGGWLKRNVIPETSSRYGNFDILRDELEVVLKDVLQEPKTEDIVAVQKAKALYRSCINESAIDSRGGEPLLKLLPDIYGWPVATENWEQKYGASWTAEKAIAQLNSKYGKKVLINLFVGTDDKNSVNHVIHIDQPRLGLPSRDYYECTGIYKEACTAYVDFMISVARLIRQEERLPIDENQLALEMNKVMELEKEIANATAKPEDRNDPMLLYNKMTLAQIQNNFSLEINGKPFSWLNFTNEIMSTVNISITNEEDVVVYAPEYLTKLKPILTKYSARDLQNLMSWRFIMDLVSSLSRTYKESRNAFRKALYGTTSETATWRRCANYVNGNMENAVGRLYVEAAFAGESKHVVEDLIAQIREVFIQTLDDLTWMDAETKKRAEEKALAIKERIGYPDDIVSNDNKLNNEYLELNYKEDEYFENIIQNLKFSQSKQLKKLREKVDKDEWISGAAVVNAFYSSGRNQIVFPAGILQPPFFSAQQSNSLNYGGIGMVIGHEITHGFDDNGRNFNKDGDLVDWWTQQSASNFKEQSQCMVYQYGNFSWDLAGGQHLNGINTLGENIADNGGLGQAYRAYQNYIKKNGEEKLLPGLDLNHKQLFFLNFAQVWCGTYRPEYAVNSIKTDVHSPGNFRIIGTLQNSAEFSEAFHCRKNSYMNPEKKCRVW

[5] = test system: cGMP; settings: canine model of renin-angiotensin-aldosterone system; cited from earlier work
[6] = molecular target: T1, NEP2 (recombinant soluble extracellular domain); test: In vitro NP cleavage by NEP2, read by intact-ring s-IA; assay type: in vitro ADME; settings: sentence says the same is true for NEP2
Summary of the method: (§1)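 Ni-NTA-purified His-tagged soluble human ectodomains were used: NEP (aa 56–750, Expi293F) at 9.4 nM and NEP2 (aa 74–779, ExpiCHO-S) at 113 nM. Doses were activity-matched on a fluorogenic substrate. […] Reactions were stopped with EDTA buffer and read by Eu-chelate intact-ring ANP or BNP sandwich immunoassay, relative to enzyme-free sample.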

[7] = molecular target: T2, NEP (recombinant soluble extracellular domain); test: In vitro NP cleavage by NEP, read by intact-ring s-IA; assay type: in vitro ADME
Summary of the method: as §1

[8] = peptide 1.45 µM, intact-ring s-IA, P < 0.005

Effect of inhibitor on neo5-epitope formation during BNP proteolysis by NEP2 ([1]; BNP 1.45 µM, neo5 s-IA): inhibited | Effect of inhibitor on ANP and BNP proteolysis by NEP2 [1, 8]: inhibited | Effect of inhibitor on neo5-epitope formation during BNP proteolysis by NEP ([4]; BNP 1.45 µM, neo5 s-IA): inhibited | Effect of inhibitor on ANP and BNP proteolysis by NEP [4, 8]: inhibited
Molecule: CC(C)C[C@H](NP(=O)(O)O[C@@H]1O[C@@H](C)[C@H](O)[C@@H](O)[C@H]1O)C(=O)N[C@@H](Cc1c[nH]c2ccccc12)C(=O)O [phosphoramidon]
Inhibition of NEP [2]: sensitive | Inhibition of NEP2 [3]: sensitive

Molecule: C[C@H](C[C@@H](Cc1ccc(-c2ccccc2)cc1)NC(=O)CCC(=O)O)C(=O)O [sacubitrilat]
Circulating cGMP levels [5]: increased

Molecule: O=C(O)CNC(=O)C(CS)Cc1ccccc1 (centres unmarked) [thiorphan]
Affinity towards NEP2, fold lower than towards NEP [3]: 30 times | Inhibition of NEP2 [3]: less potently

Molecule: ANP: Synthetic ANP, 28 aa, aar 124–151 of UniProt P01160, Bachem
Susceptibility to proteolysis by NEP2 relative to BNP [6]: more susceptible to proteolysis | Susceptibility to proteolysis by NEP relative to BNP [7]: more susceptible to proteolysis
